Measurements published in ChEMBL document CHEMBL4376878, “Potent Thiophene Antagonists of Human Complement C3a Receptor with Anti-Inflammatory Activity” (J Med Chem, 2020).
Calls of active or inactive are those of the source. The calls are words filed in the database; no cut-off is given here.

Key:
[1] = target: T1, C3a anaphylatoxin chemotactic receptor (Homo sapiens, UniProt Q16581); experiment: Agonist activity at C3a receptor in human MDM cells assessed as induction of intracellular calcium release measured at 1 sec interval for => 200 secs by Fluo-3 AM dye-based FLIPR assay; type: cell-based
T1 sequence (Q16581 whole entry): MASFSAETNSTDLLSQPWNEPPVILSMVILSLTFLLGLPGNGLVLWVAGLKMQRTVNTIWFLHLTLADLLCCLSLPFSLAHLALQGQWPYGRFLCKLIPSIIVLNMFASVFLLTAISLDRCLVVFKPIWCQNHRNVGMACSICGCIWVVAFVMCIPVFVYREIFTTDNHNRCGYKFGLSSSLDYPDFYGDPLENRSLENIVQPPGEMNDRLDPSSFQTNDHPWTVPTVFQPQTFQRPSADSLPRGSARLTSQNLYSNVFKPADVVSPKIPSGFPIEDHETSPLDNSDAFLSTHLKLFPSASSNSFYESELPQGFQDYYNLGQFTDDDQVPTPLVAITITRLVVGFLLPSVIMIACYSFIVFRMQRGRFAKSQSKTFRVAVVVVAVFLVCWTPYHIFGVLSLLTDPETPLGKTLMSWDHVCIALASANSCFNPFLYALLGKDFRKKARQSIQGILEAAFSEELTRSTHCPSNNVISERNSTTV
Procedure, shortened: (§1)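 HMDMs were differentiated from CD14⁺ monocytes with M-CSF (100 ng/mL) for 7 days and seeded overnight at 5 × 10⁴ cells/well. Cells were loaded with 4 μM Fluo-3 AM for 1 h at 37 °C, then placed in HBSS with 2.5 mM probenecid and 20 mM HEPES, pH 7.4. Agonist was added on FLIPR and read at ex 495/em 520 nm. EC50 is relative to the maximum from 1 μM C3a; n ≥ 3.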

[2] = target: T1, C3a anaphylatoxin chemotactic receptor; experiment: Antagonist activity at C3a receptor in human MDM cells assessed as inhibition of C3a-induced intracellular calcium release preincubated for 30 mins followed by C3a addition and measured at 1 sec interval for => 200 secs by Fluo-3 AM dye-based FLIPR assay; type: functional, cell-based; conditions: read-out: IC50
Procedure, shortened: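 Macrophages were derived from CD14⁺ monocytes (M-CSF, 7 days) and dye-loaded with 4 μM Fluo-3 AM for 1 h at 37 °C in HBSS/probenecid/HEPES, pH 7.4. Antagonist was preincubated for 30 min at 37 °C before addition of synthetic full-length human C3a (100 nM). FLIPR fluorescence was read at ex 495/em 520 nm. Percent response was plotted against log concentration; n ≥ 3.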

[3] = target: T1, C3a anaphylatoxin chemotactic receptor; experiment: Partial agonist activity at C3a receptor in human MDM cells assessed as induction of intracellular calcium release at higher concentration measured at 1 sec interval for => 200 secs by Fluo-3 AM dye-based FLIPR assay relative to control; type: cell-based; procedure, shortened: as §1
[4] = Stability of the compound in rat liver microsomes at 1 uM preincubated for 5 mins followed by NADPH addition and measured after 1 hr by LC-MS/MS analysis; type: ADME, Microsome
Procedure, shortened: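 Compound at 1 μM in 100 mM phosphate buffer, pH 7.4 (0.1% DMSO), was incubated with rat liver microsomes […] at 37 °C before further NADPH was added. Aliquots taken at 0, 5, 15, 30 and 60 min were quenched in MeCN/H₂O (9:1), centrifuged and analysed by LC-MS/MS. Microsomal activity was confirmed in parallel with SLIGRL-NH₂; n = 3.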

[5] = target: T2, C3a anaphylatoxin chemotactic receptor (Homo sapiens) (UniProt Q16581); experiment: Displacement of Eu-DTPA-C3a from Galpha16-coupled C3a receptor (unknown origin) expressed in HEK293 cells measured after 60 mins by time-resolved fluorescence assay; type: cell-based
T2 sequence (whole entry): T1 sequence (Q16581 whole entry)

[6] = AUC (0 to 8 hrs) in Wistar rat at 0.5 mg/kg, iv by LC-MS/MS analysis; type: ADME, organism-based; set-up: time < 8 hr, dose 0.5 mg/kg, route intravenous; conditions: in vivo
Procedure, shortened: (§2)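 Male Wistar rats with jugular vein catheter, fasted overnight; dosed p.o. by gavage in olive oil or i.v. via catheter in 50% DMSO. Blood drawn from conscious unrestrained rats 5 min before dosing, then 5, 15, 30 min and 1–8 h after. Volume replaced with heparinized saline. Rats fed after 4 h sample. n = 3 per route.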

[7] = Volume of distribution in Wistar rat at 0.5 mg/kg, iv by LC-MS/MS analysis; type: ADME, organism-based; conditions: in vivo; procedure, shortened: as §2
[8] = Elimination half-life in Wistar rat at 0.5 mg/kg, iv by LC-MS/MS analysis; type: ADME, organism-based; conditions: in vivo, read-out: beta t1/2; procedure, shortened: as §2
[9] = Stability of the compound in rat plasma at 1 mM measured after 4 hrs by LC-MS analysis; type: ADME, cell-free
Procedure, shortened: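 Compound added to rat plasma from 1 mM DMSO stock (stock concentration) and incubated at 37 °C. Samples taken at 0, 5, 15, 30, 60, 120 and 240 min, quenched in MeCN/H₂O 9:1, centrifuged and analyzed by LC-MS. Plasma activity checked with SLIGRL-NH₂.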

[10] = Clearance in Wistar rat at 0.5 mg/kg, iv by LC-MS/MS analysis; type: ADME, organism-based; conditions: in vivo; procedure, shortened: as §2
[11] = AUC (0 to 8 hrs) in Wistar rat at 10 mg/kg, po by LC-MS/MS analysis; type: ADME, organism-based; set-up: dose 10 mg/kg, time < 8 hr, route oral; conditions: in vivo; procedure, shortened: as §2
[12] = Tmax in Wistar rat at 10 mg/kg, po by LC-MS/MS analysis; type: ADME, organism-based; conditions: in vivo; procedure, shortened: as §2
[13] = Cmax in Wistar rat at 10 mg/kg, po by LC-MS/MS analysis; type: ADME, organism-based; set-up: dose 10 mg/kg, route oral; conditions: in vivo; procedure, shortened: as §2
Rattus norvegicus = experiment: Antiinflammatory activity in Wistar rat model of BR103-induced paw edema assessed as reduction in hind paw swelling at 10 mg/kg, po administered via gavage pretreated for 2 hrs followed by BR103 challenge and measured after 30 mins by digital caliper method relative to control; type: functional; set-up: scale not given: the % may be the effect or the level left
Procedure, shortened: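 Male Wistar rats were given antagonist at 10 mg/kg by oral gavage in olive oil 2 h before intraplantar BR103 (350 μg in 100 μL of 5% DMSO). Sham paws received vehicle; sham and control rats received olive oil only. Paw thickness and width were measured with digital calipers at 0, 0.5, 1 and 2 h after agonist; n = 3 per group.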

[14] = target: T3, C5a anaphylatoxin chemotactic receptor 1 (Homo sapiens) (UniProt P21730); experiment: Antagonist activity at C5a receptor in human MDM cells assessed as inhibition of C5a-induced intracellular calcium release preincubated for 30 mins followed by C5a addition and measured at 1 sec interval for => 200 secs by Fluo-3 AM dye-based FLIPR assay; type: functional, cell-based
T3 sequence (whole entry): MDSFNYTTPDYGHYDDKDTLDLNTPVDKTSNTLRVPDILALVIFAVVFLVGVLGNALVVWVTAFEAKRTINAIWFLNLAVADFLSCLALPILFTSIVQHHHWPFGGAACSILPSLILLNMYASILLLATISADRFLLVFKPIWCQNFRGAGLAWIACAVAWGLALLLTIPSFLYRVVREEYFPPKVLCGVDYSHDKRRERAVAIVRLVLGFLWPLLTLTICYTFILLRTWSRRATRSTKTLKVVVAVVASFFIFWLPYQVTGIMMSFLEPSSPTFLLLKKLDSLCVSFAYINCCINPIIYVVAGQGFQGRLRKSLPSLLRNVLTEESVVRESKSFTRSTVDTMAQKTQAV
Procedure, shortened: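 HMDMs from CD14+ monocytes after 7 days in M-CSF; 5 × 10⁴ cells/well seeded overnight. Cells loaded 1 h at 37 °C with 4 μM Fluo-3 AM, then washed into HBSS with 2.5 mM probenecid and 20 mM HEPES, pH 7.4. Antagonist preincubated 30 min at 37 °C before C5a. Fluorescence (ex 495/em 520 nm) read every 1 s for ≥200 s.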

SMILES | EC50 ([1]; read-out: EC50) [µM] | EC50 ([1]; read-out: pEC50 (converted)) [µM] | IC50 [2] [nM] | also measured
N=C(N)NCCC[C@H](NC(=O)c1sc(C(c2ccccc2)c2ccccc2)c2c1CCCC2)C(=O)O | > 100 | > 100 | 2400 | 
N=C(N)NCCC[C@H](NC(=O)c1ccc(C(c2ccccc2)c2ccc3ccccc3c2)s1)C(=O)O (mixture of isomers) | > 100 | > 100 | 90 | 
Cc1cc(C(c2ccc(F)cc2)c2ccc(F)cc2)sc1C(=O)N[C@@H](CCCNC(=N)N)C(=O)O | > 100 | > 100 | 35 | Activity [3]: 30 to 80%
COc1ccc(C(c2ccc(OC)cc2)c2ccc(C(=O)N[C@@H](CCCNC(=N)N)C(=O)O)s2)cc1 | > 100 | > 100 | 6100 | 
N=C(N)NCCC[C@H](NC(=O)c1ccc(C(c2cccc(Cl)c2)c2cccc(Cl)c2)s1)C(=O)O | 0.05 |  | 6 | Activity [3]: <= 60%
N=C(N)NCCC[C@H](NC(=O)c1cc(-c2ccccc2)c(C(c2ccccc2)c2ccccc2)s1)C(=O)O | > 100 | > 100 | 140 | 
N=C(N)NCCC[C@H](NC(=O)c1ccc(C(Cc2ccccc2)Cc2ccccc2)s1)C(=O)O | > 100 | > 100 | 100 | 
N=C(N)NCCC[C@H](NC(=O)c1ccc(C2CCCCCCCCCCC2)s1)C(=O)O | > 100 | > 100 | > 100000 | 
N=C(N)NCCC[C@H](NC(=O)c1ccc(C(c2ccccc2)c2ccccn2)s1)C(=O)O (mixture of isomers) | > 100 | > 100 | 40 | Activity [3]: 30 to 80%
N=C(N)NCCC[C@H](NC(=O)c1ccc(Cc2ccccc2)s1)C(=O)O | > 100 | > 100 | > 10000 | 
Cc1cc(C(c2cccc(Cl)c2)c2cccc(Cl)c2)sc1C(=O)N[C@@H](CCCNC(=N)N)C(=O)O | 0.046 |  | 3 | Activity [3]: <= 80%
CCC(c1ccccc1)c1ccc(C(=O)N[C@@H](CCCNC(=N)N)C(=O)O)s1 (mixture of isomers) | > 100 | > 100 | 2300 | 
CC(c1ccccc1)c1ccc(C(=O)N[C@@H](CCCNC(=N)N)C(=O)O)s1 (mixture of isomers) | > 100 | > 100 | > 10000 | 
Cc1cc(C(c2ccc(O)cc2)c2ccc(O)cc2)sc1C(=O)N[C@@H](CCCNC(=N)N)C(=O)O | > 100 | > 100 | 790 | Stability [4]: Stable
CC(C)=C(c1ccccc1)c1ccc(C(=O)N[C@@H](CCCNC(=N)N)C(=O)O)s1 | > 100 | > 100 | 4400 | 
CCC(Cc1ccccc1)c1ccc(C(=O)N[C@@H](CCCNC(=N)N)C(=O)O)s1 (mixture of isomers) | > 100 | > 100 | 200 | 
N=C(N)NCCC[C@H](NC(=O)c1cnc(C(c2ccccc2)c2ccccc2)s1)C(=O)O | > 100 | > 100 | 600 | 
N=C(N)NCCC[C@H](NC(=O)c1sc(C(c2ccccc2)c2ccccc2)cc1Br)C(=O)O |  | 100 | 510 | Activity [3]: 30 to 80%
Cc1[nH]c(C(c2ccccc2)c2ccccc2)nc1C(=O)N[C@@H](CCCNC(=N)N)C(=O)O |  |  |  | inhibition [5]: Dose-dependent effect
N=C(N)NCCC[C@H](NC(=O)c1ccc(C(c2ccccc2)C2CCCCC2)s1)C(=O)O (mixture of isomers) | 0.07 |  | 4 | Activity [3]: <= 30%
N=C(N)NCCC[C@H](NC(=O)c1ccc(C(c2ccc(Cl)cc2)c2ccc(Cl)cc2)s1)C(=O)O | > 100 | > 100 | 30 | AUC(0-t) at 8 h [6]: 1800 ng·h/mL; Vd [7]: 0.3 L; half-life [8]: 61 min; Stability [9]: Stable; Stability [4]: Stable; clearance [10]: 4.6 mL/min/kg; AUC(0-t) at 8 h [11]: 814 ng·h/mL; Tmax [12]: 4 h; Cmax [13]: 143 ng/mL; Activity (Rattus norvegicus): 45%
N=C(N)NCCC[C@H](NC(=O)c1ccc(C(c2ccc(F)cc2)c2ccc(F)cc2)s1)C(=O)O | > 10 | > 10 | 100 | 
COc1ccc(C(c2ccc(OC)cc2)c2cc(C)c(C(=O)N[C@@H](CCCNC(=N)N)C(=O)O)s2)cc1 | > 100 | > 100 | 2000 | 
Cc1cc(C(=O)N[C@@H](CCCNC(=N)N)C(=O)O)sc1C(c1ccccc1)c1ccccc1 | > 100 | > 100 | 140 | 
CC(=O)N[C@@H](Cc1ccccc1)C(=O)N[C@H]1CCCNC(=O)[C@H](CCCN=C(N)N)NC(=O)[C@H](Cc2c[nH]c3ccccc23)NC(=O)[C@@H](CC2CCCCC2)NC(=O)[C@@H]2CCCN2C1=O |  |  |  | inhibition [14]: Active
N=C(N)NCCC[C@H](NC(=O)c1sc(C(c2ccccc2)c2ccccc2)cc1-c1ccccc1)C(=O)O | > 100 | > 100 | > 100000 | 
